From ChEMBL document CHEMBL1155843, “Selective alkylation of beta(II)-tubulin and thioredoxin-1 by structurally related subsets of aryl chloroethylureas leading to either anti-microtubules or redox modulating agents” (2008)
The source made the active and inactive calls. The calls are words filed in the database; no cut-off is given here.

Tests used:
[1] = test system: MCF7; experiment: Cell cycle arrest in human MCF7 cells assessed as accumulation at S phase at 2 times GI50 after 24 hrs by flow cytometry; type: functional
Method in brief: (§1)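 Cells were trypsinized, PBS-washed, fixed in ice-cold ethanol, and stained with propidium iodide plus RNase for 30 min at room temperature. G0/G1, S and G2/M fractions were measured by flow cytometry.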

[2] = test system: MCF7; experiment: Cell cycle arrest in human MCF7 cells assessed as accumulation at G0/G1 phase at 2 times GI50 after 24 hrs by flow cytometry; type: functional; method in brief: as §1
[3] = test system: M21; experiment: Induction of beta2-tubulin alkylation in human M21 cells at 2 times GI50 by Western blot analysis; type: cell-based
Method in brief: (§2)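 Floating and adherent cells were pooled and lysed in boiled Laemmli buffer; protein was measured by Lowry. 20 µg per lane ran on 10% SDS-PAGE and was blotted with anti-βII-tubulin (1:500), HRP anti-mouse (1:2500) and ECL. Alkylation was scored as a faster-migrating βII-tubulin band.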

[4] = test system: MCF7; experiment: Cell cycle arrest in human MCF7 cells assessed as accumulation at G2/M phase at 2 times GI50 after 24 hrs by flow cytometry; type: functional; method in brief: as §1
[5] = test system: M21; experiment: Stimulation of nuclear translocation of thioredoxin-1 from cytosol in human M21 cells at 25 µM after 16 hrs by immunocytofluorescence
[6] = test system: M21; experiment: Induction of beta2-tubulin alkylation in human M21 cells at 2 times GI50 after 24 hrs by Western blot analysis; type: cell-based; method in brief: as §2
[7] = test system: MCF7; experiment: Antiproliferative activity against human MCF7 cells after 48 hrs by sulforhodamine B method; type: functional; details: MCF7, 48 h
Method in brief: (§3)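 Seeding per well: 5 × 10³ HT-29 cells, or 3.5 × 10³ M21 or MCF-7 cells. Drugs were dissolved fresh in DMSO and serially diluted in medium (final range 100 to 0.3), with DMSO held at 0.12%. Cells were exposed for 48 h, fixed with cold TCA (10% final, 1 h, 4 °C) and stained with 0.1% SRB for 15 min. Dye was solubilized in 10 mM Tris and read at A585. Day-0 OD was subtracted, inhibition was calculated against DMSO cells, and n ≥ 3.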

[8] = test system: HT-29; experiment: Antiproliferative activity against human HT29 cells after 48 hrs by sulforhodamine B method; type: functional; details: HT-29, 48 h; method in brief: as §3
[9] = test system: M21; experiment: Inhibition of nuclear translocation of thioredoxin-1 from cytosol in human M21 cells at 2 times GI50 after 16 hrs by immunocytofluorescence; type: functional, cell-based
Method in brief: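 Cells were fixed in 3.7% formaldehyde (20 min), permeabilized with 0.1% saponin and blocked with 3% BSA. Staining used anti-Trx-1 monoclonal (1:200, 2 h, 37 °C) and Alexa-488 anti-mouse IgG (1:1000, 1 h). Trx-1 cytosol/nucleus localization was read by confocal immunofluorescence.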

[10] = test system: M21; experiment: Antiproliferative activity against human M21 cells after 48 hrs by sulforhodamine B method; type: functional; details: M21, 48 h; method in brief: as §3
[11] = test system: M21; experiment: Induction of beta2-tubulin alkylation in human M21 cells at 2 times GI50 after 48 hrs by Western blot analysis; type: cell-based; method in brief: as §2

| SMILES | Activity [1] [%] | Activity [2] [%] | Activity [3] | Activity [4] [%] | Activity [5] | Activity [6] | GI50 [7] [nM] | GI50 [8] [nM] | Activity [9] | GI50 [10] [nM] | Activity [11] |
| --- | --- | --- | --- | --- | --- | --- | --- | --- | --- | --- | --- |
| CCC(C)SSc1ncc[nH]1 (centres undefined) [PX-12] | 13 | 29 | inactive | 58 | Active | – | – | – | – | – | – |
| CC1(C)CCC(C)(C)c2cc(NC(=O)NCCCl)ccc21 | 20 | 6 | – | 74 | – | Active | 4200 | 1300 | inactive | 2600 | Active |
